Test results as given in ChEMBL document CHEMBL3862016 (Bioorg Med Chem Lett, 2016).
The source made the active and inactive calls. The rule behind the calls is not given here.

Assays:
Histone deacetylase 3 = Histone deacetylase 3 (Homo sapiens, UniProt O15379); assay: Inhibition of HDAC3 (unknown origin) assessed as inhibition of fluorogenic peptide deacetylation
Histone deacetylase 2 = Histone deacetylase 2 (Homo sapiens, UniProt Q92769); assay: Inhibition of HDAC2 (unknown origin) assessed as inhibition of fluorogenic peptide deacetylation
Histone deacetylase 1 = Histone deacetylase 1 (Homo sapiens, UniProt Q13547); assay: Inhibition of HDAC1 (unknown origin) assessed as inhibition of fluorogenic peptide deacetylation
Androgen receptor = target: T1, Androgen receptor (Homo sapiens, UniProt P10275); assay: Displacement of [3H]mibolerone from androgen receptor (unknown origin) in membranes after 24 hrs by HAP adsorption assay
T1 sequence (P10275 whole entry): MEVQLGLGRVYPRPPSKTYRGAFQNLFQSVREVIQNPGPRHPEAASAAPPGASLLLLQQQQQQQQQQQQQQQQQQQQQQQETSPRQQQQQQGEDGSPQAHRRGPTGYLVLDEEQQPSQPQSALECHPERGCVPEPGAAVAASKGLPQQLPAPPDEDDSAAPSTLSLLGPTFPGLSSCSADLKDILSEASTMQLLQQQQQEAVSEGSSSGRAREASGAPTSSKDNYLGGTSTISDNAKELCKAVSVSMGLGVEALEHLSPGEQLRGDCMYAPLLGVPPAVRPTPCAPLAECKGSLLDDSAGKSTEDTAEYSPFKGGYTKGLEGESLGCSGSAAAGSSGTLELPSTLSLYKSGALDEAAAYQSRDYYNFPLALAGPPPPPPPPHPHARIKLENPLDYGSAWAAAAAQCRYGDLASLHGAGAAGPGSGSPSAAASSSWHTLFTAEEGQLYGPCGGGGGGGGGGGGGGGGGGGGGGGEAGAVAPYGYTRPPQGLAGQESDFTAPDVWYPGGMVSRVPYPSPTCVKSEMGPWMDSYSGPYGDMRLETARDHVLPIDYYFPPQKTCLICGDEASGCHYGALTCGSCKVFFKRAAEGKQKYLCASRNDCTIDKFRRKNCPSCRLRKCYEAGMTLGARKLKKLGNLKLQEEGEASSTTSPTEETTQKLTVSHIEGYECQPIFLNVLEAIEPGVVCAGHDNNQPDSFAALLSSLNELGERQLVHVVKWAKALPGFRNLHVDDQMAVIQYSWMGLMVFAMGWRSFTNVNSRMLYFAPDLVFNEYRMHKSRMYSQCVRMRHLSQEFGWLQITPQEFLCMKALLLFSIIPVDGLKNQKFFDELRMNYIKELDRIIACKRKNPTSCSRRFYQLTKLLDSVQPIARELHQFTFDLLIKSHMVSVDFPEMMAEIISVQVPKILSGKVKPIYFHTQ

[1] = target: T2, Protein deacetylase HDAC6 (Homo sapiens, UniProt Q9UBN7); assay: Inhibition of HDAC6 (unknown origin) assessed as inhibition of fluorogenic peptide deacetylation
T2 sequence (Q9UBN7 whole entry): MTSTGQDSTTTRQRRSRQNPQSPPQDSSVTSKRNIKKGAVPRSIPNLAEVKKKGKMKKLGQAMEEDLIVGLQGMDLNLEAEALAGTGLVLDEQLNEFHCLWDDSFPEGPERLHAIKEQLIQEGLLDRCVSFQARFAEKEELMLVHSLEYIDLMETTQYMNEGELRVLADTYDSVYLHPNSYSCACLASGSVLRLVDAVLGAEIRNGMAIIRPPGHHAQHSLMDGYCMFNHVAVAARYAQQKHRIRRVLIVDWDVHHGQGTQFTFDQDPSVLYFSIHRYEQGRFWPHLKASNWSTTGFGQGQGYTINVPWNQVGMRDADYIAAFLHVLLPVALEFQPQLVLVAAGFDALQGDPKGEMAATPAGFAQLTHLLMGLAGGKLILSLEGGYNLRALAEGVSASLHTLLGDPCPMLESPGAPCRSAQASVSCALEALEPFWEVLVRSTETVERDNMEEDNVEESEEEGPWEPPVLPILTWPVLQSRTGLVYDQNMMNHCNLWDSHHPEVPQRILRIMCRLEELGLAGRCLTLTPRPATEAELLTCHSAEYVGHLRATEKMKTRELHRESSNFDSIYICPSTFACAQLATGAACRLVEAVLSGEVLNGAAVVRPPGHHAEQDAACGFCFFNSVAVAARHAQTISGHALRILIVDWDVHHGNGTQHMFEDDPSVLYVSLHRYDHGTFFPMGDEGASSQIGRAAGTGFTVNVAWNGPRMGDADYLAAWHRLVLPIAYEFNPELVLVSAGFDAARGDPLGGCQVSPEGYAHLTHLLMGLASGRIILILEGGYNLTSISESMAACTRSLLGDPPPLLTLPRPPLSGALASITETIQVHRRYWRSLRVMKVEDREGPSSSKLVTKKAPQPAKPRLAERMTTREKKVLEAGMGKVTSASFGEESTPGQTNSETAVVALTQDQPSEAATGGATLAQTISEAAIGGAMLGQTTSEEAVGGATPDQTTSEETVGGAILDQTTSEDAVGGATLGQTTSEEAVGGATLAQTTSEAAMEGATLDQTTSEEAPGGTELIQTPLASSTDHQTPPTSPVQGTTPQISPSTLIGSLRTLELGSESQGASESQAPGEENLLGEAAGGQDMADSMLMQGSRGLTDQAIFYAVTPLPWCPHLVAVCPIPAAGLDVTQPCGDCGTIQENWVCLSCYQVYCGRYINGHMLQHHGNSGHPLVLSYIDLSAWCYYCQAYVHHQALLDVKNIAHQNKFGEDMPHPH

[2] = target: T3, Androgen receptor (Homo sapiens) (UniProt P10275); assay: Antagonist activity at AR in human LNCAP cells assessed as suppression of DHT-induced AR protein level measured after 24 hrs relative to control; type: cell-based
T3 sequence (whole entry): T1 sequence (P10275 whole entry)
Method in brief: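 LNCaP cells were stimulated with 10 nM DHT and co-treated with test agent for 24 h. Whole-cell extracts were resolved on an acrylamide gel and immunoblotted for AR and acetylated tubulin, with actin as the loading control. AR protein level was normalized to actin and compared with vehicle-treated cells.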

[3] = Apparent volume of distribution in mouse at 2 mg/kg, iv by HPLC-MS analysis; type: ADME, organism-based; details: in vivo, read-out: Vz
Method in brief: (§1)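 Mice dosed iv at 2 mg/kg, or ip or sc at 10 mg/kg. Plasma concentration–time profiles were obtained by sparse sampling with N = 3 per time-point. Parameters (Cmax, Tmax, AUClast, terminal t1/2, CL, Vz, bioavailability) were derived by noncompartmental analysis.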

[4] = Metabolic stability in human liver microsomes assessed as compound remaining at 1 uM measured after 30 mins in presence of NADPH by LC-MS/MS analysis; type: ADME; details: read-out: Stability
[5] = AUClast in mouse at 2 mg/kg, iv by HPLC-MS analysis; type: ADME, organism-based; parameters: dose 2 mg/kg, route intravenous, time 0 - last; details: in vivo; method in brief: as §1
[6] = AUClast in mouse at 10 mg/kg, sc by HPLC-MS analysis; type: ADME, organism-based; parameters: dose 10 mg/kg, time 0 - last, route subcutaneous; details: in vivo; method in brief: as §1
[7] = Bioavailability in mouse at 10 mg/kg, ip by HPLC-MS analysis; type: ADME, organism-based; details: in vivo; method in brief: as §1
[8] = Tmax in mouse at 10 mg/kg, ip by HPLC-MS analysis; type: ADME, organism-based; details: in vivo; method in brief: as §1
[9] = Cmax in mouse at 10 mg/kg, sc by HPLC-MS analysis; type: ADME, organism-based; parameters: dose 10 mg/kg, route subcutaneous; details: in vivo; method in brief: as §1
[10] = Tmax in mouse at 10 mg/kg, sc by HPLC-MS analysis; type: ADME, organism-based; details: in vivo; method in brief: as §1
[11] = Metabolic stability in mouse liver microsomes assessed as compound remaining at 1 uM measured after 30 mins in presence of NADPH by LC-MS/MS analysis; type: ADME; details: read-out: Stability
[12] = Terminal half life in mouse at 10 mg/kg, ip by HPLC-MS analysis; type: ADME, organism-based; details: in vivo, read-out: beta t1/2 (converted); method in brief: as §1
[13] = Terminal half life in mouse at 10 mg/kg, sc by HPLC-MS analysis; type: ADME, organism-based; details: in vivo, read-out: beta t1/2 (converted); method in brief: as §1
[14] = Tmax in mouse at 2 mg/kg, iv by HPLC-MS analysis; type: ADME, organism-based; details: in vivo; method in brief: as §1
[15] = Clearance in mouse at 2 mg/kg, iv by HPLC-MS analysis; type: ADME, organism-based; details: in vivo; method in brief: as §1
[16] = AUClast in mouse at 10 mg/kg, ip by HPLC-MS analysis; type: ADME, organism-based; parameters: dose 10 mg/kg, time 0 - last, route intraperitoneal; details: in vivo; method in brief: as §1
[17] = Cmax in mouse at 10 mg/kg, ip by HPLC-MS analysis; type: ADME, organism-based; parameters: dose 10 mg/kg, route intraperitoneal; details: in vivo; method in brief: as §1
[18] = Cmax in mouse at 2 mg/kg, iv by HPLC-MS analysis; type: ADME, organism-based; parameters: dose 2 mg/kg, route intravenous; details: in vivo; method in brief: as §1
UGT [19] = assay: Metabolic stability in human liver microsomes assessed as UGT-mediated glucuronidation of compound by measuring parent compound remaining at 5 uM after 30 mins in presence of UDPGA by LC-MS/MS analysis; type: ADME; details: read-out: Stability
UGT [20] = assay: Metabolic stability in mouse liver microsomes assessed as UGT-mediated glucuronidation of compound by measuring parent compound remaining at 5 uM after 30 mins in presence of UDPGA by LC-MS/MS analysis; type: ADME; details: read-out: Stability
[21] = Bioavailability in mouse at 10 mg/kg, sc by HPLC-MS analysis; type: ADME, organism-based; details: in vivo; method in brief: as §1
[22] = Terminal half life in mouse at 2 mg/kg, iv by HPLC-MS analysis; type: ADME, organism-based; details: in vivo, read-out: beta t1/2 (converted); method in brief: as §1

Sequence of Histone deacetylase 1 (Q13547 whole entry): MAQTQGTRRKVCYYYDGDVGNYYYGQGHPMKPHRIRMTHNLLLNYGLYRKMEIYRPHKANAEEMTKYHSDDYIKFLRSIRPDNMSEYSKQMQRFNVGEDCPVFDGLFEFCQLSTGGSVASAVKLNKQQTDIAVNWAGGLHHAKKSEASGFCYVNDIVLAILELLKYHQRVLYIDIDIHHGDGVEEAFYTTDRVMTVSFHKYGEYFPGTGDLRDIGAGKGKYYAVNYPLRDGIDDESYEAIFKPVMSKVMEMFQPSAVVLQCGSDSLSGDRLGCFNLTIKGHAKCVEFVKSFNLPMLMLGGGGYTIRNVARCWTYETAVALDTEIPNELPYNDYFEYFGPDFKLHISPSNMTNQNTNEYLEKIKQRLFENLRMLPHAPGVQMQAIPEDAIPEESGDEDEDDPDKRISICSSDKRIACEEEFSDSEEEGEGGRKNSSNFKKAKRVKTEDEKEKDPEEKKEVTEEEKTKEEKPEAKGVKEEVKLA
Sequence of Histone deacetylase 3 (O15379 whole entry): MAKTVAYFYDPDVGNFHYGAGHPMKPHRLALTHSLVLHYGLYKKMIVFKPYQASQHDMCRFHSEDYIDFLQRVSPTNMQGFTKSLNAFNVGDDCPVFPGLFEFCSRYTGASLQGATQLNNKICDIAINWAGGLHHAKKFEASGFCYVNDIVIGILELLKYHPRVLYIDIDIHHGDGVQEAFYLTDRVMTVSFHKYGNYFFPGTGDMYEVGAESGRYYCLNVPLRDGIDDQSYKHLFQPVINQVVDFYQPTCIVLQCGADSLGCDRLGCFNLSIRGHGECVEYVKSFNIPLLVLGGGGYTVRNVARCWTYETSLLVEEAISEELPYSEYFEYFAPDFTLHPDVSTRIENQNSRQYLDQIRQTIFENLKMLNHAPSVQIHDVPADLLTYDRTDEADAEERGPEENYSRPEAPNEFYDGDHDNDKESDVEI
Sequence of Histone deacetylase 2 (Q92769 whole entry): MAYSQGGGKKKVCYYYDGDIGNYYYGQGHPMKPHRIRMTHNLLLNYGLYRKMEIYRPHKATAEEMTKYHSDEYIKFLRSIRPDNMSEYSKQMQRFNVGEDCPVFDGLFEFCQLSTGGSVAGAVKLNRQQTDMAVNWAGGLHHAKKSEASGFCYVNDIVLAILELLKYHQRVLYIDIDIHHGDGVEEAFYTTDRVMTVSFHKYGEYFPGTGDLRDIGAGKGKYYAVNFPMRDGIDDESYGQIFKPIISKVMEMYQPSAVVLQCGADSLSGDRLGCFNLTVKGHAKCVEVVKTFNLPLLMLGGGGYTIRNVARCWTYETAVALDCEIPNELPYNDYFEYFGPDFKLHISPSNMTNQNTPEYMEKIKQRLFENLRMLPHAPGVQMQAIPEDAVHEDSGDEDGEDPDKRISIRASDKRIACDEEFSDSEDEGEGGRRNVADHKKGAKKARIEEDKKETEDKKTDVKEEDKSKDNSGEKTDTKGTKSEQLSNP

Compound | IC50 (Histone deacetylase 3) [µM] | IC50 (Histone deacetylase 2) [µM] | IC50 (Histone deacetylase 1) [µM] | IC50 (Androgen receptor) [nM] | IC50 [1] [µM] | further results
CC1(C)C(=O)N(c2ccc(C#N)c(C(F)(F)F)c2)C(=S)N1c1ccc(/C=C/C(=O)Nc2ccccc2N)c(F)c1 | 20.2 | > 100 | > 100 | 230 | 60 | –
CC1(C)C(=O)N(c2ccc(C#N)c(C(F)(F)F)c2)C(=S)N1c1ccc(C(=O)NCCCNS(N)(=O)=O)c(F)c1 | > 100 | > 100 | > 100 | 350 | > 100 | –
CC1(C)C(=O)N(c2ccc(C#N)c(C(F)(F)F)c2)C(=S)N1c1ccc(C(=O)NCCOCCC(=O)NO)c(F)c1 | 49.2 | 86.5 | 58.1 | 78 | 0.495 | –
CC1(C)C(=O)N(c2ccc(C#N)c(C(F)(F)F)c2)C(=S)N1c1ccc(Cn2ccc3cc(/C=C/C(=O)NO)ccc32)c(F)c1 | > 100 | > 100 | > 100 | < 30 | 2.03 | –
CC1(C)C(=O)N(c2ccc(C#N)c(C(F)(F)F)c2)C(=S)N1c1ccc(C(=O)Nc2ccccc2N)c(F)c1 | 5.4 | 14.1 | 6.19 | 330 | 47.3 | –
CC1(C)C(=O)N(c2ccc(C#N)c(C(F)(F)F)c2)C(=S)N1c1ccc(C(=O)NCCCCCCc2ccc(C(=O)C(F)(F)F)s2)c(F)c1 | > 10 | > 10 | > 10 | 68 | > 10 | –
CC1(C)C(=O)N(c2ccc(C#N)c(C(F)(F)F)c2)C(=S)N1c1ccc(C(=O)OCCCCCC(=O)NO)c(F)c1 | 2 | 1.1 | 3.15 | 43 | 0.002 | –
CN1CCc2c(c3ccccc3n2Cc2ccc(C(=O)NO)cc2)C1 | – | – | – | – | – | inhibition [2]: Active
CC1(C)C(=O)N(c2ccc(C#N)c(C(F)(F)F)c2)C(=S)N1c1ccc(C(=O)NCCCCCC(=O)NO)c(F)c1 | 1.83 | 2.25 | 2.89 | < 30 | 0.036 | Vd [3]: 10.3 L/kg; remaining at 0.5 h, 1 µM [4]: 29.1%; AUC(0-t) [5]: 0.206 µM·h; AUC(0-t) [6]: 1.03 µM·h; bioavailability [7]: 82.1%; Tmax [8]: 1 h; Cmax [9]: 269 nM; Tmax [10]: 30 min; remaining at 0.5 h, 1 µM [11]: 21.9%; half-life [12]: 660 min; half-life [13]: 205 min; Tmax [14]: 4.98 min; clearance [15]: 278 mL/min/kg; AUC(0-t) [16]: 0.846 µM·h; Cmax [17]: 419 nM; Cmax [18]: 706 nM; remaining at 0.5 h, 5 µM (UGT [19]): 97.6%; remaining at 0.5 h, 5 µM (UGT [20]): 46.1%; bioavailability [21]: 100%; half-life [22]: 25.6 min

Now from value to molecule, other results behind:

IC50 (Histone deacetylase 3) [µM] | IC50 (Histone deacetylase 2) [µM] | IC50 (Histone deacetylase 1) [µM] | IC50 (Androgen receptor) [nM] | IC50 [1] [µM] | Compound | further results
> 10 | 3.33 | > 10 | < 30 | > 10 | CC1(C)C(=O)N(c2ccc(C#N)c(C(F)(F)F)c2)C(=S)N1c1ccc(C(=O)NCCCCCCn2cccc(O)c2=S)c(F)c1 | –
> 100 | > 100 | > 100 | 250 | > 100 | CC1(C)C(=O)N(c2ccc(C#N)c(C(F)(F)F)c2)C(=S)N1c1ccc(C(=O)NCCCCCCn2cccc(O)c2=O)c(F)c1 | –
> 100 | > 100 | > 100 | 110 | 1.12 | CC1(C)C(=O)N(c2ccc(C#N)c(C(F)(F)F)c2)C(=S)N1c1ccc(C(=O)NCCCCCCNS(N)(=O)=O)c(F)c1 | –
> 100 | > 100 | > 100 | 560 | 14 | CC1(C)C(=O)N(c2ccc(C#N)c(C(F)(F)F)c2)C(=S)N1c1ccc(C(=O)NCCCn2cccc(O)c2=O)c(F)c1 | –
0.28 | 3.37 | > 10 | < 30 | > 10 | CC1(C)C(=O)N(c2ccc(C#N)c(C(F)(F)F)c2)C(=S)N1c1ccc(C(=O)NCCCCCCC(=O)Nc2ccccc2N)c(F)c1 | –
